ChEMBL document CHEMBL1275591, “Cellular pharmacodynamics of the novel biaryloxazolidinone radezolid: studies with infected phagocytic and nonphagocytic cells, using Staphylococcus aureus, Staphylococcus epidermidis, Listeria monocytogenes, and Legionella pneumophila” (Antimicrob Agents Chemother, 2010)
In brackets after ≈: the same amount, converted by molar mass.

Columns and labels:
Staphylococcus aureus [1] = assay: Antimicrobial activity against methicillin-susceptible Staphylococcus aureus SA040 after 24 hrs; format: functional; details: SA040, 24 h
Staphylococcus aureus [2] = assay: Antimicrobial activity against hospital acquired methicillin-resistant Staphylococcus aureus SA238 after 24 hrs; format: functional; details: SA238, 24 h
Staphylococcus aureus [3] = assay: Antimicrobial activity against methicillin-resistant, vancomycin intermediate Staphylococcus aureus NRS52 after 24 hrs; format: functional; details: NRS52, 24 h
Staphylococcus aureus [4] = assay: Antimicrobial activity against hospital acquired methicillin-resistant, vancomycin resistant Staphylococcus aureus VRS1 after 24 hrs; format: functional; details: VRS1, 24 h
Staphylococcus aureus [5] = assay: Antimicrobial activity against hospital acquired methicillin-resistant, vancomycin resistant Staphylococcus aureus VRS2 after 24 hrs; format: functional; details: VRS2, 24 h
[6] = test system: Staphylococcus epidermidis; assay: Antimicrobial activity against Staphylococcus epidermidis SA362 after 24 hrs; format: functional; details: SA362, 24 h
Staphylococcus aureus [7] = assay: Antimicrobial activity against Staphylococcus aureus infected in THP1 cells after 24 hrs; format: functional, organism-based; details: THP-1, 24 h
Summary of the method: (§1)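 Bacteria were phagocytosed by human THP-1 macrophage-like cells, then exposed to a range of drug concentrations for a fixed time: 24 h for S. aureus, S. epidermidis and L. monocytogenes, 48 h for L. pneumophila. Change in CFU versus the initial inoculum was fitted with a sigmoidal curve to give Emin, Emax (relative maximal efficacy), EC50 and static concentration (Cs).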

[8] = test system: Staphylococcus epidermidis; assay: Antimicrobial activity against Staphylococcus epidermidis infected in THP1 cells after 24 hrs; format: functional, organism-based; details: THP-1, 24 h; summary of the method: as §1
Listeria monocytogenes [9] = assay: Antimicrobial activity against Listeria monocytogenes infected in THP1 cells after 24 hrs; format: functional, organism-based; details: THP-1, 24 h; summary of the method: as §1
Listeria monocytogenes [10] = assay: Bacteriostatic activity against Listeria monocytogenes EGD infected in THP1 cells after 24 hrs; format: functional, THP-1; summary of the method: as §1
Legionella pneumophila = assay: Bacteriostatic activity against Legionella pneumophila ATCC 33153 infected in THP1 cells after 48hrs; format: functional, THP-1; summary of the method: as §1
Staphylococcus aureus [11] = assay: Antimicrobial activity against linezolid-susceptible Staphylococcus aureus ATCC 25923 infected in THP1 cells assessed as log reduction in bacterial count after 24 hrs; format: functional, THP-1; summary of the method: as §1
Staphylococcus aureus [12] = assay: Antimicrobial activity against linezolid-susceptible Staphylococcus aureus NRS18 infected in THP1 cells assessed as log reduction in bacterial count after 24 hrs; format: functional, THP-1; summary of the method: as §1
Staphylococcus aureus [13] = assay: Antimicrobial activity against linezolid-susceptible Staphylococcus aureus SA040 infected in THP1 cells assessed as log reduction in bacterial count after 24 hrs; format: functional, THP-1; summary of the method: as §1
Staphylococcus aureus [14] = assay: Antimicrobial activity against linezolid-susceptible Staphylococcus aureus SA238 infected in THP1 cells assessed as log reduction in bacterial count after 24 hrs; format: functional, THP-1; summary of the method: as §1
Staphylococcus aureus [15] = assay: Bacteriostatic activity against linezolid-susceptible Staphylococcus aureus ATCC 33591 infected in THP1 cells after 24 hrs; format: functional, THP-1
Summary of the method: (§2)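 Human THP-1 myelomonocytic (macrophage-like) cells infected with S. aureus, then exposed 24 h to a range of antibiotic concentrations. CFU change was measured against the initial inoculum. A sigmoidal dose-response curve was fitted to give Emin, Emax and EC50, and the apparent static concentration (Cs) was taken from the fit.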

Staphylococcus aureus [16] = assay: Bacteriostatic activity against linezolid-susceptible Staphylococcus aureus NRS18 infected in THP1 cells after 24 hrs; format: functional, THP-1; summary of the method: as §2
Staphylococcus aureus [17] = assay: Bacteriostatic activity against linezolid-resistant Staphylococcus aureus SA238L infected in THP1 cells after 24 hrs; format: functional, THP-1; summary of the method: as §2
Staphylococcus aureus [18] = assay: Antimicrobial activity against linezolid-susceptible Staphylococcus aureus SA238 infected in Calu-3 cells assessed as log reduction in bacterial count after 24 hrs; format: functional
Summary of the method: (§3)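 S. aureus was internalized by adherent nonphagocytic cells: Calu-3, HUVEC, keratinocytes on collagen-coated wells, osteoblasts, or rat embryo fibroblasts. Inoculum was 5 × 10^7 to 1 × 10^8 bacteria/ml with 2 h phagocytosis (HUVEC: 2 × 10^6/ml, 1 h). Cells were then exposed to graded drug concentrations for 24 h. CFU change versus the original inoculum was fitted sigmoidally for Emax and Cs.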

Staphylococcus aureus [19] = assay: Antimicrobial activity against linezolid-resistant Staphylococcus aureus SA238L infected in Calu-3 cells assessed as log reduction in bacterial count after 24 hrs; format: functional; summary of the method: as §3
Staphylococcus aureus [20] = assay: Bacteriostatic activity against linezolid-susceptible Staphylococcus aureus SA238 infected in Calu-3 cells after 24 hrs; format: functional
Summary of the method: (§4)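 Adherent nonphagocytic cells were infected at 5 × 10^7 to 1 × 10^8 bacteria/ml with 2 h phagocytosis. Cells used: Calu-3 bronchial epithelium grown in uncoated flasks, neonatal foreskin keratinocytes on collagen-coated wells, primary human osteoblasts, and primary rat embryo fibroblasts. Antibiotic was then given over a concentration range for 24 h. Cs came from a sigmoidal fit of CFU change.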

Staphylococcus aureus [21] = assay: Antimicrobial activity against linezolid-susceptible Staphylococcus aureus SA238 infected in human epidermal keratinocytes cells assessed as log reduction in bacterial count after 24 hrs; format: functional; summary of the method: as §3
Staphylococcus aureus [22] = assay: Antimicrobial activity against linezolid-resistant Staphylococcus aureus SA238L infected in human epidermal keratinocytes cells assessed as log reduction in bacterial count after 24 hrs; format: functional; summary of the method: as §3
Staphylococcus aureus [23] = assay: Bacteriostatic activity against linezolid-susceptible Staphylococcus aureus SA238 infected in rat fibroblast cells after 24 hrs; format: functional; summary of the method: as §4
Staphylococcus aureus [24] = assay: Bacteriostatic activity against linezolid-resistant Staphylococcus aureus SA238L infected in rat fibroblast cells after 24 hrs; format: functional; summary of the method: as §4
HUVEC [25] = assay: Ratio of drug level for cellular to extracellular region of Staphylococcus aureus infected HUVEC cells at 4 mg/liter after 2 hrs; format: ADME, cell-based; details: human
Summary of the method: (§5)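 Cells were exposed to [14C]radezolid for 2 or 24 h. Cell-associated drug in lysates was measured by liquid scintillation counting (detection limit 0.003 mg/liter; linear 0.01–0.78 mg/liter). Content was normalised to cell protein (Lowry). It was converted to apparent cellular concentration at 5 μl per mg protein and expressed relative to the extracellular concentration.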

[26] = Ratio of drug level for cellular to extracellular region of Staphylococcus aureus infected human Calu3 cells at 4 mg/liter after 2 hrs; format: ADME, cell-based; details: calu-3, 2 h; summary of the method: as §5
[27] = Ratio of drug level for cellular to extracellular region of Staphylococcus aureus infected rat fibroblast at 4 mg/liter after 2 hrs; format: ADME, cell-based; summary of the method: as §5
[28] = Ratio of drug level for cellular to extracellular region of Staphylococcus aureus infected human osteoblast at 4 mg/liter after 2 hrs; format: ADME, cell-based; summary of the method: as §5
HUVEC [29] = assay: Ratio of drug level for cellular to extracellular region of Staphylococcus aureus infected HUVEC cells at 4 mg/liter after 24 hrs; format: ADME, cell-based; details: human; summary of the method: as §5
[30] = Ratio of drug level for cellular to extracellular region of Staphylococcus aureus infected human keratinocyte at 4 mg/liter after 24 hrs; format: ADME, cell-based; summary of the method: as §5
[31] = Ratio of drug level for cellular to extracellular region of Staphylococcus aureus infected human osteoblast at 4 mg/liter after 24 hrs; format: ADME, cell-based; summary of the method: as §5
Staphylococcus aureus [32] = assay: Bacteriostatic activity against linezolid-susceptible Staphylococcus aureus SA238 infected in THP1 cells at pH 5.5 after 24 hrs; format: functional, THP-1
Staphylococcus aureus [33] = assay: Bacteriostatic activity against linezolid-susceptible Staphylococcus aureus SA238 after 24 hrs; format: functional
Summary of the method: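 Extracellular concentration-response in Mueller-Hinton broth over 24 h. Change in CFU was fitted to a sigmoidal function, and the apparent static concentration (Cs) was derived from the fit.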

Staphylococcus aureus [34] = assay: Antimicrobial activity against Staphylococcus aureus ATCC 25923 infected in THP-1 cells assessed as log reduction in bacterial count at 1 mg/L after 5 hrs; format: functional
Summary of the method: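 Time-course test with S. aureus ATCC 25923, either in Mueller-Hinton broth or after phagocytosis by THP-1 cells. Samples were taken over a 5 h incubation with drug at 1 mg/liter. Read-out was the change in CFU relative to the initial inoculum, reported as means.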

For `CC(=O)NC[C@H]1CN(c2ccc(-c3ccc(CNCc4cnn[nH]4)cc3)c(F)c2)C(=O)O1` [RADEZOLID], the MIC (Staphylococcus aureus [1]) was 1 µg/mL (≈ 2.28 µM), the MIC (Staphylococcus aureus [2]) was 0.5 µg/mL (≈ 1.14 µM) and the MIC (Staphylococcus aureus [3]) was 2 µg/mL (≈ 4.56 µM). The MIC (Staphylococcus aureus [4]) was 0.5 µg/mL (≈ 1.14 µM), the MIC (Staphylococcus aureus [5]) was 2 µg/mL (≈ 4.56 µM) and the MIC [6] was 0.25 µg/mL (≈ 0.57 µM). For the same compound, the EC50 (Staphylococcus aureus [7]) was 0.24 µg/mL (≈ 0.547 µM), the EC50 [8] was 1.51 µg/mL (≈ 3.44 µM) and the EC50 (Listeria monocytogenes [9]) was 0.04 µg/mL (≈ 0.0912 µM). The Activity (Listeria monocytogenes [10]) was 0.43 mg/L, the Activity (Legionella pneumophila) was 0.36 mg/L and the log10cfu (Staphylococcus aureus [11]) was -0.57. For the same compound, the log10cfu (Staphylococcus aureus [12]) was -1, the log10cfu (Staphylococcus aureus [13]) was -0.96 and the log10cfu (Staphylococcus aureus [14]) was -0.79. For the same compound, the Activity (Staphylococcus aureus [15]) was 0.56 mg/L, the Activity (Staphylococcus aureus [16]) was 0.28 mg/L and the Activity (Staphylococcus aureus [17]) was 0.97 mg/L. For the same compound, the log10cfu (Staphylococcus aureus [18]) was 0.6, the log10cfu (Staphylococcus aureus [19]) was 0.6 and the Activity (Staphylococcus aureus [20]) was 0.6 mg/L. It also gave a log10cfu (Staphylococcus aureus [21]) of 0.6, a log10cfu (Staphylococcus aureus [22]) of 0.6 and an Activity (Staphylococcus aureus [23]) of 0.6 mg/L. For the same compound, the Activity (Staphylococcus aureus [24]) was 0.6 mg/L, the Ratio (HUVEC [25]) was 9.5 and the Ratio [26] was 8.5. The Ratio [27] was 14.4, the Ratio [28] was 9.8 and the Ratio (HUVEC [29]) was 10.5. It also gave a Ratio [30] of 16.1, a Ratio [31] of 9.7 and an Activity (Staphylococcus aureus [32]) of 0.06 mg/L. It also gave an Activity (Staphylococcus aureus [33]) of 0.52 mg/L and a log10cfu (Staphylococcus aureus [34]) of 0.5.
